Experimental data pooled from the literature.
pIC50: −log10 of the molar value.
KCNH2: Voltage-gated inwardly rectifying potassium channel KCNH2 (KCNH2, Homo sapiens, UniProt Q12809)

| Compound | tested on | test | test system | conditions | quantity | result |
| --- | --- | --- | --- | --- | --- | --- |
| CCOC(=O)C1=C(CN2CCC[C@@H]2C(=O)Nc2ccc(B(O)O)cc2)NC(c2nccs2)=N[C@H]1c1ccc(F)cc1Br | KCNH2 | ion current, inhibitor, patch clamp | HEK293 | 30 µM, pH 7.4 | inhibition | 83% |
| C[C@H]1Oc2cc(cnc2N)-c2c(nn(C)c2C#N)CN(C)C(=O)c2ccc(F)cc21 | – | – | male Sprague-Dawley rat, plasma | oral, 5 mg/kg, single dose | MRT(0-inf) | 8.14 h |
| CC(C)n1cc(C#N)c2cc(-n3cc(C(=O)O)cn3)ccc21 | – | – | human, plasma | oral, 50 mg, single dose, fasted, healthy volunteers | Tmax | 2.75 h |
| N[C@H]1C(O)O[C@H](CO)[C@@H](O)[C@@H]1O (stereo partly drawn) | Caco-2 | cell growth or viability, CCK-8 | – | 50 mM | viability | 97.9% |
| NC(=O)c1ncn([C@@H]2O[C@H](CO)[C@@H](O)[C@H]2O)n1 | RD | cell growth or viability, MTT | – | – | CC50 | 104 µM |
| COc1ccc2c(c1)CN(C(=O)CCN1CCC(Cc3ccccc3)CC1)CC[S@@+]2[O-] | – | – | male human, plasma | intravenous, 0.4 mg/kg, healthy volunteers | Tmax | 0 h |
| COc1nc(-c2cccc(-c3ccccc3)c2C)ccc1CNCCNC(=O)CCCCCCCCCCC(=O)N1CCN(CCNC(=O)c2cc3c(=O)n4cccc(C)c4nc3n(CCc3cccs3)c2=N)CC1 | – | – | male Sprague-Dawley rat, plasma | intraperitoneal, 4 mg/kg | MRT(0-inf) | 7.2 h |
| O=C(COc1ccc(Cl)cc1)NC12CC(c3nnc([C@H]4C[C@@H](OC(F)(F)F)C4)o3)(C1)C2 | – | – | human, plasma | oral, 800 mg, single dose, fasted, healthy volunteers | Tmax | 36 h |
| CN1C[C@H](COc2nccc3c(NCc4ccco4)cc(Cl)nc23)OC1=O | KCNH2 | ion current, inhibitor | HEK293 | 3 µM | inhibition | 7% |
| CC(=O)N1CCC(C(=O)N2CCN3C(=O)c4cc(-c5ccccc5)ccc4NC(=O)C3C2)CC1 (stereo not drawn) | KCNH2 | ion current, inhibitor, patch clamp | HEK293 | 100 µM | inhibition | 56.8% |
| O=C(O)COc1cccc(-c2nc(Nc3ccc4[nH]ncc4c3)c3ccccc3n2)c1 | Bile salt export pump (ABCB11, Homo sapiens, UniProt O95342) | transporter uptake, inhibitor, radiometric | – | – | pIC50 | 4.32 |
| COc1cc(N)c(Cl)cc1C(=O)NC1CCN(CCCOc2ccc(F)cc2)CC1OC (stereo not drawn) | KCNH2 | ion current, inhibitor, patch clamp | HEK293 | 10 nM, pH 7.4 | inhibition | 39% |
| Cn1c(=O)c2[nH]cnc2n(C)c1=O | – | – | male Sprague-Dawley rat, plasma | intravenous, 22.5 mg/kg | MRT(0-t) | 2.61 h |
| COc1cccc(OC)c1-c1cc(C(=O)NC2(C(=O)O)C3CC4CC(C3)CC2C4)nn1-c1ccc(C(=O)N(C)CCCN(C)CCCN(C)C(=O)CN2CCN(CC(=O)[O-])CCN(CC(=O)[O-])CCN(CC(=O)[O-])CC2)cc1C(C)C.[177Lu+3] (stereo not drawn) | HT-29 | – | stomach | 7 days, tumour-bearing | tracer uptake | 0.09 %ID/g |
| CC(C)n1ncc2c(C(=O)NCC3(C)CNC3)cc(C3CC3)nc21 | RD | cell growth or viability, neutral red | – | 0.33 µM | viability | 98.1% |
